PMC8451875 (British Journal of Clinical Pharmacology, 2021)

Experiments:
[1] = Phase I 2-way drug interaction study, safety and tolerability; type: in vivo, healthy adults; details: for overall drug interaction, tolerability and safety finding: administered alone or in combination, healthy adults
In short: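 Open-label, fixed-sequence study in healthy men and women aged 18–55 years with BMI 18.5–31.0 kg/m2. Each drug was given alone and in combination, with a moderate-fat meal 30 min before dosing. Adverse events were monitored along with clinical laboratory values, vital signs, electrocardiography and physical examination, and summarised descriptively.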

[2] = healthy participants administered GSK3640254; cited from earlier work
[3] = Phase I 2-way drug interaction study, steady-state plasma pharmacokinetics; type: in vivo, healthy adults
In short: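 After an overnight fast of ≥8 h and a moderate-fat meal 30 min before dosing, each drug was given once daily in fixed sequence. Plasma was sampled predose daily, then postdose on the final dosing day at 1–24 h, extended to 72 h or 96 h. Noncompartmental ln-transformed AUC0-t, Cmax and Ct were fitted by linear mixed model (period fixed, participant random) for GMR and 90% CI. t1/2 was descriptive.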

HIV‐1 subtypes = details: no cross-resistance to currently approved antiretroviral treatments; cited from earlier work
[4] = dolutegravir 50 mg + GSK3640254 200 mg QD, after Day 7 dose, n = 16

Structure (SMILES) | contact dermatitis at the electrocardiographic electrode site ([1]; 16 participants per treatment) [event] | overall drug interaction, tolerability and safety finding [1] | most commonly reported adverse event [2] | GSK3640254 t1/2, geometric mean (SD Ln) [3, 4] | AUC ([3]; human, plasma, 200 mg) [ng·h/mL] | Cmax ([3]; human, plasma, 200 mg) [ng/mL] | Tmax ([3]; human, plasma, 200 mg) [h] | concentration at 24 h ([3]; human, plasma, 200 mg) [ng/mL] | inhibition across HIV‐1 subtypes (HIV‐1 subtypes) | dolutegravir Tmax (median [min, max]) ([3]; dolutegravir 50 mg + GSK3640254 200 mg QD, Day 7, n = 16) | dolutegravir t1/2, geometric mean (SD Ln) [3, 4] | dolutegravir Cmax, geometric mean (SD Ln) ([3]; dolutegravir 50 mg QD alone, Day 5, steady state, moderate-fat meal, plasma, n = 16) | dolutegravir t1/2, geometric mean (SD Ln) ([3]; dolutegravir 50 mg QD alone, after Day 5 dose, n = 16) | concentration at 24 h ([3]; human, plasma, 50 mg) [ng/mL]
C=C(C)[C@@H]1CC[C@]2(NCCN3CCS(=O)(=O)CC3)CC[C@]3(C)[C@H](CC[C@@H]4[C@@]5(C)CC=C(C6=CC[C@@](CF)(C(=O)O)CC6)C(C)(C)[C@@H]5CC[C@]43C)[C@@H]12 [GSK3640254] | 1 | not associated with drug–drug interactions or major tolerability or safety findings | headaches | 23.42 (1.16) h | 26700 | 1680 | 5 | 860 | demonstrated inhibition | – | – | – | – | –
C[C@@H]1CCO[C@H]2Cn3cc(C(=O)NCc4ccc(F)cc4F)c(=O)c(O)c3C(=O)N12 [dolutegravir, reference compound] | – | not associated with drug–drug interactions or major tolerability or safety findings | – | – | – | – | – | – | – | 3.0 (1.0, 4.5) h | 14.69 (1.13) h | 4.96 (1.18) μg/mL | 14.49 (1.13) h | 1370
